# TRAIL sens C8: sensitizes caspase-8 expressing cells to TRAIL. hit rate 1% among 360,000. inhibition (viability loss, TRAIL sensitization), % at 10 µM. NB7+C8 cells + TRAIL, ATPlite viability luminescence;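 active = compounds causing at least 50% loss of cell viability in the single-dose screen, relative to plate controls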
# FLuc stim CS: affects firefly luciferase, flagging false hits in luciferase stimulation screens | P08659 | ATPlite luciferase biochemical, luminescence, 10 min; 0 = ATP-free wells, 1 = DMSO control | activation factor at 10 µM | 200,000 tested, under 10 active;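 active = luciferase activation factor, scaled between plate controls, of at least 2 with compound at 10 µM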
# Target sequence (P08659 whole entry, looked up): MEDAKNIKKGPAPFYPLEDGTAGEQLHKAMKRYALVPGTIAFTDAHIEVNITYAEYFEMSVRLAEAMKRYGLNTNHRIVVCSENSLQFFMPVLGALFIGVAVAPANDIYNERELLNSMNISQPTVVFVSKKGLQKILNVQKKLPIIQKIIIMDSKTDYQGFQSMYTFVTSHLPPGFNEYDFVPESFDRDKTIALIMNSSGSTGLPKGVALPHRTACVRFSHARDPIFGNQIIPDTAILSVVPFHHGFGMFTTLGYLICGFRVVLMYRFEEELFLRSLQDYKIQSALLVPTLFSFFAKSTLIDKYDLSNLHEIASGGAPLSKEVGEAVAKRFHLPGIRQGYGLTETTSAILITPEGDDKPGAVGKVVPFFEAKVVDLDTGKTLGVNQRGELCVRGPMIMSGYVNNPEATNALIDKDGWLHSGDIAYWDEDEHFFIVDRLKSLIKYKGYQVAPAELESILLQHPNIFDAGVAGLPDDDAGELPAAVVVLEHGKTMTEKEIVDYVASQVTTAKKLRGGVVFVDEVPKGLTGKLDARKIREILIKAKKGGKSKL
#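 System: Luciferase/luciferin detection reagent, cell-free biochemical luciferase assay | Medium: PBS buffer for ATP | Dosing: Test compounds dosed from 2 mM stocks in 100% DMSO | Timing: 10 min at ambient temperature | Signal: Luminescence measurement of luciferase light output | Evaluation: Luciferase activation, seen as luminescence increase over controls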
# PPC-1+TRAIL kill: compounds killing PPC-1 cancer cells with TRAIL present (potentiator screen, no TRAIL-free arm); hit rate 0.41% among 220,000; PPC-1 cells + TRAIL, ATPLite viability luminescence; cell killing (% activity), % at 4 µM or 5 µM;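 active = cell killing above 50% in the first pass at 4 µM, then a duplicate retest at 5 µM averaging 50% or more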
# HSP90 inh: inhibitors of HSP90 luciferase refolding in rabbit reticulocyte lysate; luciferase refolding luminescence, 3 h; inhibition, % at 5.6 µM; hit rate 0.91% among 290,000;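 active = inhibition above the screen-wide mean plus 3 SD, computed separately per campaign, cut at about 16% in these data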;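 note: inhibitors lower the luminescence because luciferase stays unfolded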
# FLuc inhib CS: Photinus pyralis luciferase inhibition counter-screen. ATPLite firefly luciferase biochemical luminescence, 10 min. inhibition, % at 10 µM. hit rate 1.5% among 200,000. AID 1006;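 active = inhibition above about 50% when tested at 10 µM, limit read from the data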
# Hits are given with their value; – = inactive; · = not tested or not shown. Compounds with a hit are over-represented: about 2% of the library has one in this group of screens.
SMILES,TRAIL sens C8,FLuc stim CS,PPC-1+TRAIL kill,HSP90 inh,FLuc inhib CS
CCCCn1c(NS(=O)(=O)c2ccc(C)cc2)c(S(=O)(=O)c2ccccc2)c2nc3ccccc3nc21,78,–,–,–,–
CC(C)(C)OC(=O)N/N=C/c1cccc([N+](=O)[O-])c1,–,–,–,–,78.7
CC(C)(C)c1cc[n+](C2=C([O-])c3ccccc3C(=O)/C2=N\S(=O)(=O)c2ccccc2)cc1,–,·,–,16,·
Cc1cc(=O)[nH]c(SCc2ccccc2)n1,–,·,·,–,·
COc1cc(-c2nc(-c3ccc(NC(=O)c4ccc5c(c4)OCO5)cc3)no2)cc(OC)c1OC,59,–,–,–,–
Cc1cccc(N=C2NC(=O)C(CO)(CO)S2)c1,–,·,·,–,·
CC(C)(C)NC(=O)C(c1ccncc1)n1c(-c2ccc(C(F)(F)F)cc2)nc2ccccc21 (stereo not drawn),79.5,·,·,·,·
Cn1cc(Cl)c(C(=O)N/N=C/c2ccc3c4c(cccc24)CC3)n1,67.4,·,·,–,·
C/C(=N\NC(=O)c1c[nH]c2ccccc12)c1ccccn1,–,–,–,–,–
COc1cccc(C(CNC(=O)c2ccc(Cl)c(S(=O)(=O)N3CCCC3)c2)N(C)C)c1 (stereo not drawn),–,·,·,·,·
O=C(Nc1ccc(Cl)c([N+](=O)[O-])c1)c1ccc(NCCCN2CCOCC2)c([N+](=O)[O-])c1,56,–,–,–,–
Cc1ccc(N2C(=O)N(CC(=O)NCc3ccccc3Cl)C(=O)C2C)cc1 (stereo not drawn),–,–,–,–,–
CC1(C(=O)Nc2ccc(Cl)c(Cl)c2)CCN1C(=O)C1CCCCC1 (stereo not drawn),–,·,·,·,·
CCOc1ncccc1C(=O)OCC(=O)c1cc(C)n(Cc2ccco2)c1C,–,–,–,–,66.8
Cn1c(-c2ccccc2)cnc1SCc1nc2ccccc2c(=O)[nH]1,–,–,–,–,61
Cc1cc(O)c(/C=N/Nc2ccc(Cl)cc2)c(=O)o1,–,–,–,–,89
COc1ccc(NC(=O)c2cc(S(=O)(=O)N3CCCC3)ccc2C)cn1,–,·,·,·,·
N#C/C(=C\c1ccc(N2CCOCC2)o1)C(=O)NCCc1ccccc1,–,–,–,–,–
CCc1nc2c(oc3ccccc32)c(=O)[nH]1,–,–,–,–,–
CCCCN1C(=O)C(CC(=O)NC2CC2)CC(C(=O)N2CCOCC2)=C1C (stereo not drawn),–,·,·,·,·
CCOc1ccc(N=Cc2c(O)c3ccccc3oc2=O)cc1,–,–,–,–,78
Cc1ccc(-c2cc3onc(-c4ccccc4)c3c(=O)n2C)cc1,78,·,·,·,·
Cc1ccccc1-c1nc(-c2ccc(NC(=O)c3ccc4c(c3)OCO4)cc2)no1,–,–,–,–,–
Fc1ccc(N/N=C/c2ccncc2)c(F)c1,–,–,–,–,–
OC(c1cc(F)cc(Cl)c1)c1ncc(-c2ccc(Cl)cc2)[nH]1 (stereo not drawn),–,·,·,·,·
SMILES,TRAIL sens C8,FLuc stim CS,PPC-1+TRAIL kill,HSP90 inh,FLuc inhib CS
C/C(=N/NC(=O)c1ccco1)c1cccc(NC(=O)c2ccc(C)s2)c1,–,–,–,–,69
Cc1ccc(NC(=O)Nc2nnc(-c3ccccc3)o2)cc1,–,–,–,–,–
Nc1c(Cl)ncnc1N/N=C/c1ccc2ccccc2n1,–,–,62,–,72
COc1cccc(NC(=O)Nc2cccc(C(=O)O)c2)c1,–,–,–,77,–
Cc1ccc2nc(-c3cccnc3)oc2c1,–,–,–,–,–
C/C(=N\NC(=O)c1nn(C)c(C)c1Br)c1cccc(NC(=O)c2ccc(F)cc2)c1,53,–,–,–,69
CCc1ccc(OCc2ccc(C(=O)NCc3ccccn3)o2)cc1,–,–,–,16.7,–
CN(C)CCCN(C(=O)/C=C/c1cccs1)c1nc2c(F)cccc2s1,55,–,–,–,–
Cn1c(O)c(N=NC(=O)c2ccco2)c2ccccc21,–,–,–,–,64
CCOc1ccc(CCNC(=O)CN2C(=O)NC(CCSC)C2=O)cc1OCC (stereo not drawn),–,–,–,–,–
Cc1ccnc(NC(=O)c2ccc(OCC3CCCO3)cc2)c1 (stereo not drawn),91,·,·,·,·
O=C(Nc1ccc(Cl)cc1)/C(=C/c1cccc(O)c1)c1nc2ccccc2s1,88.0,–,–,–,–
CC(=O)C1=CCC(c2ccc(C)o2)N(S(=O)(=O)c2ccc(C)cc2)C1 (stereo not drawn),–,·,·,·,·
